These results are taken from the array DNA melting data of Ke et al. (doi:10.1101/2024.01.08.574731).

Data set [1] is described as follows: folding enthalpy; higher = less favourable; fluorescence melt of hairpins on a sequencing array, two-state fit. Particulars: sodium 0.088 M. An outline of the steps: (§1)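 Two-state fits, bootstrapped, provided melting temperature and folding enthalpy from Cy3 fluorescence normalised to pre-quench Cy3 and to control constructs. Library hairpins with annealed Cy3 and quencher oligos were imaged on a sequenced MiSeq flow cell in 50 mM Na-HEPES pH 8.0, 25 mM NaCl, at 2.5 °C intervals up to 60 °C. Four replicates were combined with inverse-variance weighting. A 9.35 °C upward shift was applied to fitted temperatures to match UV melts.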

Data set [2] can be described thus: melting temperature; fluorescence melt of hairpins on a sequencing array, two-state fit, raised by 9.35 °C to match UV melts. Particulars: sodium 0.088 M. An outline of the steps: as §1

As for GGTGCTACGAAAGTAACC (((..(((....)))))), the folding enthalpy in data set [1] was -13.5 kcal/mol. The Tm in data set [2] worked out at 29.1 °C.

GGTGCTCGAAAGAGGACC (((.(((....))).))): the folding enthalpy in data set [1] was -47.6 kcal/mol. Also, the Tm in data set [2] turned out to be 59.7 °C.

In the case of GGTGCTGGAAACAGCGCC ((.((((....)))).)), the folding enthalpy in data set [1] is -34.3 kcal/mol. Further, the Tm in data set [2] turned out to be 64.9 °C.

Take GGTGGACCGAAAGGTACC (((..(((....)))))): in data set [1], the folding enthalpy is -13.4 kcal/mol. In data set [2], the Tm stood at 45 °C.

In the case of GGTGGACGAAAGTCTACC (((.(((....))).))), in data set [1], the folding enthalpy is -41.5 kcal/mol. Moreover, in data set [2], the Tm is 59 °C.

In the case of GGTGGAGGAAACCCCACC (((((.(....).))))), in data set [1], the folding enthalpy is -43.6 kcal/mol. Besides, the Tm in data set [2] amounted to 51.1 °C.

On to GGTGGAGGAAACTTCGCC ((.(.((....)).).)), for which, in data set [1], the folding enthalpy is -28.2 kcal/mol. For the same sequence, the Tm in data set [2] is 37.7 °C.

Take GGTGGCCCGAAAGGGACC (((..(((....)))))): the folding enthalpy in data set [1] was -12.7 kcal/mol. The Tm in data set [2] was 52.2 °C.

For the sequence GGTGGCCGAAAGGCACC (((.(((....)))))), the folding enthalpy in data set [1] is -18.5 kcal/mol. Besides, in data set [2], the Tm was 61.8 °C.

In the case of GGTGGCGAAAGCCCTACC ((((((....)))..))), the folding enthalpy in data set [1] is -13.2 kcal/mol. Also, the Tm in data set [2] came out at 36.1 °C.

As to GGTGGCGAAAGCCGCACC ((((((....)))..))), the folding enthalpy in data set [1] is -9.89 kcal/mol. Moreover, in data set [2], the Tm amounted to 47.7 °C.

GGTGGCGGAAACGCCATC (.(((((....))))).): the folding enthalpy in data set [1] was -16.4 kcal/mol. For the same sequence, the Tm in data set [2] is 59.9 °C.

Turning to GGTGGCGGAAACGCCGTC (..((((....))))..), the folding enthalpy in data set [1] was -10.1 kcal/mol. Moreover, in data set [2], the Tm was 45.1 °C.

In the case of GGTGGCTCGAAAGAGACC (((..(((....)))))), the folding enthalpy in data set [1] is -13.5 kcal/mol. The Tm in data set [2] was 42 °C.

In the case of GGTGGGCCGAAAGGCACC (((..(((....)))))), the folding enthalpy in data set [1] was -10.5 kcal/mol. The Tm in data set [2] turned out to be 50.5 °C.

GGTGGGGGAAACCCTGCC ((..(((....)))..)): the folding enthalpy in data set [1] was -27.9 kcal/mol. For the same sequence, in data set [2], the Tm was determined as 47.8 °C.

For the sequence GGTGGGGGAAACCTCGCC ((.(.((....)).).)), the folding enthalpy in data set [1] is -30.8 kcal/mol. For the same sequence, the Tm in data set [2] amounted to 45.6 °C.

Regarding GGTGGTACGAAAGTAACC (((..(((....)))))), the folding enthalpy in data set [1] is -19 kcal/mol. Further, the Tm in data set [2] is 43.8 °C.

For GGTGGTCGAAAGACACC (((.(((....)))))), the folding enthalpy in data set [1] is -17.5 kcal/mol. For the same sequence, the Tm in data set [2] is 54.8 °C.

Consider GGTGGTCGAAAGACTACC (((.(((....))).))), for which, in data set [1], the folding enthalpy is -43.2 kcal/mol. For the same sequence, the Tm in data set [2] is 57 °C.

Consider GGTGTACCGAAAGGTACC (((..(((....)))))), for which the folding enthalpy in data set [1] was -9.75 kcal/mol. Further, in data set [2], the Tm was determined as 44.7 °C.

As to GGTGTAGGAAACTGCACC ((((.((....)).)))), the folding enthalpy in data set [1] was -44.5 kcal/mol. The Tm in data set [2] came to 52.7 °C.

With GGTGTCCGAAAGGAACC (((.(((....)))))), the folding enthalpy in data set [1] is -19.8 kcal/mol. The Tm in data set [2] was found to be 48.3 °C.

Turning to GGTGTCGAAAGACGCACC ((((((....)))..))), in data set [1], the folding enthalpy was -13.6 kcal/mol. Further, the Tm in data set [2] stood at 42.4 °C.

Take GGTGTCGAAAGACGTACC ((((((....)))..))): the folding enthalpy in data set [1] is -19.3 kcal/mol. Moreover, in data set [2], the Tm was 41.9 °C.

With GGTGTCGAAAGACTACC ((((((....))).))), the folding enthalpy in data set [1] was -17.7 kcal/mol. In addition, in data set [2], the Tm came out at 47.8 °C.

As to GGTGTCGAAAGACTGACC ((((((....)))..))), the folding enthalpy in data set [1] was -18.4 kcal/mol. Also, the Tm in data set [2] came to 40.5 °C.

Take GGTGTCGGAAACGACGTC (..((((....))))..): in data set [1], the folding enthalpy is -12.3 kcal/mol. In addition, the Tm in data set [2] was determined as 36.8 °C.

For the sequence GGTGTCGGAAACGGCATC (.((.((....)).)).), the folding enthalpy in data set [1] is -26.1 kcal/mol. The Tm in data set [2] came out at 44.4 °C.

GGTGTGCGAAAGCAACC (((.(((....)))))): the folding enthalpy in data set [1] was -17 kcal/mol. Besides, the Tm in data set [2] is 52.1 °C.

As for GGTGTGCGAAAGCAGACC (((.(((....))).))), the folding enthalpy in data set [1] was -33.9 kcal/mol. In addition, the Tm in data set [2] was 64.4 °C.

Regarding GGTGTGGCGAAAGCCACC (((..(((....)))))), the folding enthalpy in data set [1] was -7.44 kcal/mol. In data set [2], the Tm came to 49 °C.

Take GGTGTGGGAAACCATACC (((.(((....))).))): in data set [1], the folding enthalpy is -33.5 kcal/mol. Further, the Tm in data set [2] was 50.8 °C.

For GGTGTGGGAAACCGTACC (((..((....))..))), in data set [1], the folding enthalpy was -24.1 kcal/mol. In addition, in data set [2], the Tm was found to be 36.8 °C.

On to GGTGTTACGAAAGTAACC (((..(((....)))))), for which the folding enthalpy in data set [1] is -13.8 kcal/mol. The Tm in data set [2] came to 45.2 °C.

Take GGTGTTCCGAAAGGAACC (((..(((....)))))): the folding enthalpy in data set [1] is -9.16 kcal/mol. Moreover, the Tm in data set [2] was determined as 47.7 °C.

GGTTAAACGAAAGTTACC (((..(((....)))))): the folding enthalpy in data set [1] is -14.3 kcal/mol. The Tm in data set [2] is 32 °C.
